In ChEMBL document CHEMBL5096186, “Design, Synthesis, and Biological Evaluation of Novel Pyrimido[4,5-b]indole Derivatives Against Gram-Negative Multidrug-Resistant Pathogens” (J Med Chem, 2021):
In brackets after ≈: the same amount, converted by molar mass.

Assays:
Escherichia coli [1] = test: Antibacterial activity against Escherichia coli ATCC 35218 strains 15 1 to 3 assessed as reduction in bacterial growth incubated for 18 to 20 hrs by CLSI based microdilution method; format: functional; details: time 18-20 hrs
Summary of the method: (§1)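 CLSI broth microdilution. Compounds in DMSO (levofloxacin and meropenem in water), serial twofold dilutions in broth, 64 to 0.008 μg/mL. […] Results reported as MIC ranges across strains.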

Escherichia coli [2] = test: Antibacterial activity against multidrug resistant wild type Escherichia coli ATCC BAA-2340 assessed as reduction in bacterial growth incubated for 18 to 20 hrs by CLSI based microdilution method; format: functional; details: time 18-20 hrs
Summary of the method: (§2)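 Broth microdilution per CLSI. Compounds dissolved in DMSO (levofloxacin and meropenem in water) as 64 μg/mL stock, then serial twofold dilutions in broth giving 64 to 0.008 μg/mL. […] Clinical isolates tested as several strains per group; racemic GP-1 served as positive control; values given as MIC ranges.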

[3] = Metabolic stability in rat liver microsome assessed as elimination half life at 0.1 uM in presence of NADPH incubated upto 60 mins by LC-MS/MS analysis; format: ADME; details: liver microsomes, read-out: beta t1/2
Summary of the method: (§3)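 Compound at 0.1 μM final, in 0.01% DMSO with 0.005% BSA. Incubated with rat or human liver microsomes at 0.33 mg/mL in 0.1 M Tris-HCl, pH 7.4, with 5 mM MgCl₂ and 1 mM NADPH, at 37 °C. Samples at 0, 7, 17, 30 and 60 min quenched with cold methanol and analysed by LC-MS/MS. Half-life, Cl_int and MF% derived as previously described.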

Acinetobacter baumannii [4] = test: Antibacterial activity against wild type Acinetobacter baumannii NCTC 13304 assessed as reduction in bacterial growth incubated for 18 to 20 hrs by CLSI based microdilution method; format: functional; details: time 18-20 hrs; summary of the method: as §2
[5] = Volume of distribution at the steady state in Sprague-Dawley rat at 4 mg/kg, iv measured upto 24 hrs by LC-MS/MS analysis; format: ADME, organism-based; details: in vivo, read-out: Vdss
Summary of the method: (§4)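 Male Sprague-Dawley rats, n = 3 per group, single intravenous dose. For 4 mg/kg: 180–280 g rats, vehicle 5% DMSO + 5% EtOH + 40% PEG300 + 50% saline, blood from the retrobulbar vein at 0.05–24 h. For 5 and 20 mg/kg: 180–300 g rats, vehicle 5% DMSO + 5% solutol + 90% saline, sampled at 0.083–24 h. Plasma quantified by LC/MS/MS. Parameters from mean plasma concentration by noncompartmental analysis; values are mean ± standard deviation.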

Acinetobacter baumannii [6] = test: Antibacterial activity agains OXA23-producing multidrug resistant Acinetobacter baumannii assessed as reduction in bacterial growth incubated for 18 to 20 hrs by CLSI based microdilution method; format: functional; details: time 18-20 hrs; summary of the method: as §2
Klebsiella pneumoniae [7] = test: Antibacterial activity agains wild type Klebsiella pneumoniae ATCC BAA-2470 assessed as reduction in bacterial growth incubated for 18 to 20 hrs by CLSI based microdilution method; format: functional; details: time 18-20 hrs; summary of the method: as §2
[8] = Metabolic stability in human liver microsome assessed as metabolic bioavailability at 0.1 uM in presence of NADPH incubated upto 60 mins by LC-MS/MS analysis; format: ADME; details: liver microsomes; summary of the method: as §3
[9] = Metabolic stability in human liver microsome assessed as elimination half life at 0.1 uM in presence of NADPH incubated upto 60 mins by LC-MS/MS analysis; format: ADME; details: liver microsomes, read-out: beta t1/2; summary of the method: as §3
[10] = Metabolic stability in rat liver microsome assessed as intrinsic clearance at 0.1 uM in presence of NADPH incubated upto 60 mins by LC-MS/MS analysis; format: ADME; details: microsomes, 1 h; summary of the method: as §3
Escherichia coli [11] = test: Antibacterial activity against ESBL-producing multidrug resistant Escherichia coli assessed as reduction in bacterial growth incubated for 18 to 20 hrs by CLSI based microdilution method; format: functional; details: time 18-20 hrs; summary of the method: as §2
[12] = molecular target: hERG (KCNH2) potassium channel (Homo sapiens, UniProt Q12809); test: Inhibition of hERG potassium channel assessed as maximum inhibition rate at 40 uM at -80 mV holding potential incubated for 120 seconds by whole cell-automated voltage clamp analysis assay relative to control; format: toxicity; details: time 120 sec
Chain of hERG (KCNH2) potassium channel (Q12809 whole entry): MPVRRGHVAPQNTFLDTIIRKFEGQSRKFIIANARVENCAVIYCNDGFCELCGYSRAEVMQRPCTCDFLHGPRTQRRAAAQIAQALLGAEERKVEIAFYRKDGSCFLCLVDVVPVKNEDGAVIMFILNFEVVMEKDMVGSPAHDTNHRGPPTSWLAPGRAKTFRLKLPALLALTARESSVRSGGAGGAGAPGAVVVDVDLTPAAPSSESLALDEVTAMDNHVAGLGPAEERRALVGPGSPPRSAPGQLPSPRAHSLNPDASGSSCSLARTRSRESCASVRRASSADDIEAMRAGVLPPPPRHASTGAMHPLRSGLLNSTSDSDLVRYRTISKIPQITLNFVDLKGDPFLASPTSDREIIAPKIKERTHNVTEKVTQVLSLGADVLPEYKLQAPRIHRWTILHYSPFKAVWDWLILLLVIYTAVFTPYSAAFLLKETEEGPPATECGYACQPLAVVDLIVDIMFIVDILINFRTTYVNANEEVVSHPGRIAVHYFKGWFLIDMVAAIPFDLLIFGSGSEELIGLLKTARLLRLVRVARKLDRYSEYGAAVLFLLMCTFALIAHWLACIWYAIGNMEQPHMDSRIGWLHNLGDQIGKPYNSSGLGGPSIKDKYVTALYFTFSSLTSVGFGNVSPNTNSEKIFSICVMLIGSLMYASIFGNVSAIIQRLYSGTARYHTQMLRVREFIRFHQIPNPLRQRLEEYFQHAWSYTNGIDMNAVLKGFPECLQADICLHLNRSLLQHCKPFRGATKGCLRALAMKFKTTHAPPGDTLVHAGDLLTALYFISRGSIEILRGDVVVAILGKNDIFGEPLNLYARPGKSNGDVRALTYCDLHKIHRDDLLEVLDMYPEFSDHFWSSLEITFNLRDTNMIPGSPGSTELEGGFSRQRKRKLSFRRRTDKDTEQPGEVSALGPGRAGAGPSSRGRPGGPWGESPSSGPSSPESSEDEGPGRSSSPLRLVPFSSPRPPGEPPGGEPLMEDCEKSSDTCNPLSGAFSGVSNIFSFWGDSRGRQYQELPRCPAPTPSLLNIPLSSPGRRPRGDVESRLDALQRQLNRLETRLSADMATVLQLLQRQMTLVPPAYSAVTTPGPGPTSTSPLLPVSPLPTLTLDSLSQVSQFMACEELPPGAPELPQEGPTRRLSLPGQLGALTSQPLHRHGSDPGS
Summary of the method: (§5)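 Automated whole-cell patch clamp, holding potential −80 mV. Voltage protocol applied every 20 s. Baseline set with external solution containing 0.1% DMSO and stabilised 3 min. Compound applied until steady state, at least 3 min, then washout. Maximum tested concentration 40 μM, or 3 μM for cisapride as positive control.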

Pseudomonas aeruginosa [13] = test: Antibacterial activity against IMP4-producing multidrug resistant Pseudomonas aeruginosa assessed as reduction in bacterial growth incubated for 18 to 20 hrs by CLSI based microdilution method; format: functional; details: time 18-20 hrs; summary of the method: as §2
[14] = Metabolic stability in human liver microsome assessed as intrinsic clearance at 0.1 uM in presence of NADPH incubated upto 60 mins by LC-MS/MS analysis; format: ADME; details: microsomes, 1 h; summary of the method: as §3
[15] = MRT in Sprague-Dawley rat at 4 mg/kg, iv measured upto 24 hrs by LC-MS/MS analysis; format: ADME, organism-based; details: in vivo; summary of the method: as §4
[16] = Clearance in Sprague-Dawley rat at 4 mg/kg, iv measured upto 24 hrs by LC-MS/MS analysis; format: ADME, organism-based; details: in vivo; summary of the method: as §4
Klebsiella pneumoniae [17] = test: Antibacterial activity agains wild type Klebsiella pneumoniae ATCC BAA-1705 assessed as reduction in bacterial growth incubated for 18 to 20 hrs by CLSI based microdilution method; format: functional; details: time 18-20 hrs; summary of the method: as §1
Escherichia coli [18] = test: Antibacterial activity against ESBL-producing Escherichia coli ATCC 35218 strains 15 1 to 3 assessed as reduction in bacterial growth incubated for 18 to 20 hrs by CLSI based microdilution method; format: functional; details: time 18-20 hrs; summary of the method: as §1
Pseudomonas aeruginosa [19] = test: Antibacterial activity against multidrug resistant Pseudomonas aeruginosa strains 15 1 to 3 assessed as reduction in bacterial growth incubated for 18 to 20 hrs by CLSI based microdilution method; format: functional; details: time 18-20 hrs; summary of the method: as §2
Escherichia coli [20] = test: Antibacterial activity against multidrug resistant wild type Escherichia coli NCTC 13353 assessed as reduction in bacterial growth incubated for 18 to 20 hrs by CLSI based microdilution method; format: functional; details: time 18-20 hrs; summary of the method: as §2
Pseudomonas aeruginosa [21] = test: Antibacterial activity against wild type Pseudomonas aeruginosa ATCC 27853 assessed as reduction in bacterial growth incubated for 18 to 20 hrs by CLSI based microdilution method; format: functional; details: time 18-20 hrs; summary of the method: as §1
[22] = molecular target: Voltage-gated inwardly rectifying potassium channel KCNH2 (Homo sapiens, UniProt Q12809); test: Inhibition of hERG potassium channel assessed as […] at -80 mV holding potential incubated for 120 seconds by whole cell-automated voltage clamp analysis assay; format: toxicity; summary of the method: as §5
Chain of Voltage-gated inwardly rectifying potassium channel KCNH2 (Q12809 whole entry): as above

[23] = AUC (0 to infinity) in Sprague-Dawley rat at 4 mg/kg, iv measured upto 24 hrs by LC-MS/MS analysis; format: ADME, organism-based; set-up: time < 24 hrs, dose 4 mg/kg, route iv; details: in vivo; summary of the method: as §4
Klebsiella pneumoniae [24] = test: Antibacterial activity against KPC2-producing multidrug resistant Klebsiella pneumoniae assessed as reduction in bacterial growth incubated for 18 to 20 hrs by CLSI based microdilution method; format: functional; details: time 18-20 hrs; summary of the method: as §2
[25] = Elimination half life in Sprague-Dawley rat at 4 mg/kg, iv measured upto 24 hrs by LC-MS/MS analysis; format: ADME, organism-based; details: in vivo, read-out: beta t1/2 (converted); summary of the method: as §4
Staphylococcus aureus [26] = test: Antibacterial activity against methicillin-sensitive Staphylococcus aureus strains 15 1 to 4 assessed as reduction in bacterial growth incubated for 18 to 20 hrs by CLSI based microdilution method; format: functional; details: time 18-20 hrs; summary of the method: as §2
[27] = tested on: Staphylococcus epidermidis; test: Antibacterial activity against methicillin-sensitive Staphylococcus epidermidis strains 15 1 to 4 assessed as reduction in bacterial growth incubated for 18 to 20 hrs by CLSI based microdilution method; format: functional; details: time 18-20 hrs; summary of the method: as §2
[28] = Metabolic stability in rat liver microsome assessed as metabolic bioavailability at 0.1 uM in presence of NADPH incubated upto 60 mins by LC-MS/MS analysis; format: ADME; details: liver microsomes; summary of the method: as §3
[29] = tested on: Staphylococcus epidermidis; test: Antibacterial activity against methicillin-resistant Staphylococcus epidermidis strains 15 1 to 4 assessed as reduction in bacterial growth incubated for 18 to 20 hrs by CLSI based microdilution method; format: functional; details: time 18-20 hrs; summary of the method: as §2
Staphylococcus aureus [30] = test: Antibacterial activity against methicillin-resistant Staphylococcus aureus strains 15 1 to 4 assessed as reduction in bacterial growth incubated for 18 to 20 hrs by CLSI based microdilution method; format: functional; details: time 18-20 hrs; summary of the method: as §2

Structure (SMILES)	MIC (Escherichia coli [1])	MIC (Escherichia coli [2])	half-life at 0.1 µM [3]	MIC (Acinetobacter baumannii [4])	Vd [5]	MIC (Acinetobacter baumannii [6])	MIC (Klebsiella pneumoniae [7])	Fh at 1 h, 0.1 µM [8]	half-life at 0.1 µM [9]	CLH [10]	MIC (Escherichia coli [11])	inhibition at 2 min, 40 µM [12]	MIC (Pseudomonas aeruginosa [13])	CLH [14]	MRT [15]	MIC (Escherichia coli [18])	MIC (Pseudomonas aeruginosa [19])	IC50 [22]	MIC (Staphylococcus aureus [26])	MIC [27]	further results
CCCC(CN)=C1CN(c2nc(Oc3cnc(C)nc3)nc3[nH]c4c(NC)cc(F)cc4c23)C1	0.06 µg/mL (≈ 0.13 µM)	1 µg/mL (≈ 2.16 µM)	0.415 h	1 µg/mL (≈ 2.16 µM)	22.5 L/kg	0.5 µg/mL (≈ 1.08 µM)	4 µg/mL (≈ 8.65 µM)	30.7%	0.792 h	84.4 mL/min/g	1 µg/mL (≈ 2.16 µM)	50.6%	4 µg/mL (≈ 8.65 µM)	44.3 mL/min/g	4.4 h	0.125 µg/mL (≈ 0.27 µM)	2 µg/mL (≈ 4.32 µM)	51.5 µM	< 0.008 µg/mL	< 0.008 µg/mL	clearance [16]: 86.8 mL/min/kg; MIC (Klebsiella pneumoniae [17]): 8 µg/mL (≈ 17.3 µM); MIC (Escherichia coli [20]): 0.5 µg/mL (≈ 1.08 µM); MIC (Pseudomonas aeruginosa [21]): 4 µg/mL (≈ 8.65 µM); AUC(0-inf) [23]: 778 ng·h/mL; MIC (Klebsiella pneumoniae [24]): 4 µg/mL (≈ 8.65 µM); half-life [25]: 4.7 h; Fh at 1 h, 0.1 µM [28]: 34.5%
CNc1cc(F)cc2c1[nH]c1nc(Oc3cnc(C)nc3)nc(N3CC(=CC(C)N)C3)c12 (stereo not given)	0.06 µg/mL (≈ 0.138 µM)	1 µg/mL (≈ 2.3 µM)	0.2 h	0.5 µg/mL (≈ 1.15 µM)	33.4 L/kg	0.5 µg/mL (≈ 1.15 µM)	4 µg/mL (≈ 9.21 µM)	50%	1.78 h	180.9 mL/min/g	1 µg/mL (≈ 2.3 µM)	32.3%	8 µg/mL (≈ 18.4 µM)	19.6 mL/min/g	6.8 h	0.125 µg/mL (≈ 0.288 µM)	0.5 µg/mL (≈ 1.15 µM)	> 40 µM	< 0.008 µg/mL	< 0.008 µg/mL	clearance [16]: 81.5 mL/min/kg; MIC (Klebsiella pneumoniae [17]): 8 µg/mL (≈ 18.4 µM); MIC (Escherichia coli [20]): 0.5 µg/mL (≈ 1.15 µM); MIC (Pseudomonas aeruginosa [21]): 4 µg/mL (≈ 9.21 µM); AUC(0-inf) [23]: 836 ng·h/mL; MIC (Klebsiella pneumoniae [24]): 4 µg/mL (≈ 9.21 µM); half-life [25]: 9 h; Fh at 1 h, 0.1 µM [28]: 19.7%
CNc1cc(F)cc2c1[nH]c1nc(Oc3cnc(C)nc3)nc(N3CC(=C(F)CN)C3)c12	0.06 µg/mL (≈ 0.137 µM)											3.2%				0.25 µg/mL (≈ 0.57 µM)	> 16 µg/mL	> 40 µM	0.015 µg/mL (≈ 0.0342 µM)	0.125 µg/mL (≈ 0.285 µM)	MIC [29]: 0.015 µg/mL (≈ 0.0342 µM); MIC (Staphylococcus aureus [30]): 0.015 µg/mL (≈ 0.0342 µM)
